{
  "source": "ChEMBL document CHEMBL4364270",
  "about": "“Structure-activity relationship studies on Bax activator SMBA1 for the treatment of ER-positive and triple-negative breast cancer” (Eur J Med Chem, 2019)",
  "key": {"MDA-MB-468": {"tested_on": "MDA-MB-468", "assay": "Antiproliferative activity against triple negative human MDA-MB-468 cells assessed as reduction in cell growth at 1 uM incubated for 72 hrs by MTT assay relative to control", "assay_type": "functional", "details": "MDA-MB-468, 72 h", "in_short": "(§1)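 MTT viability after 72 h exposure at indicated concentrations; cells seeded at 1×10^3 cells/well (T47D, MDA-MB-468, MCF-10A, MCF-7/ADR) in 96-well plates; quadruplicate wells, independently repeated three times; IC50 as mean ± SE of at least three experiments.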"}, "MDA-MB-231 [1]": {"tested_on": "MDA-MB-231", "assay": "Induction of apoptosis in triple negative human MDA-MB-231 cells assessed as upregulation of caspase3 cleavage incubated for 48 hrs by Western blot analysis", "assay_type": "functional, cell-based"}, "MCF7 [2]": {"tested_on": "MCF7", "assay": "Induction of apoptosis in ER-positive human MCF7 cells assessed as decrease in cytosolic Bax level at 5 uM incubated for 48 hrs by Western blot analysis", "assay_type": "functional, cell-based", "in_short": "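Western blot of MCF-7 (and MDA-MB-231 for cytosolic fractions) cells exposed to 5 μM over 0-48 h; 30 µg protein per lane on SDS-PAGE, PVDF transfer, 5% milk block, overnight primary antibodies (total Bax, p-Bax, active Bax 6A7, cytochrome C), ECL detection; cytosolic fraction used for cytochrome c and Bax.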"}, "MDA-MB-231 [3]": {"tested_on": "MDA-MB-231", "assay": "Induction of apoptosis in triple-negative human MDA-MB-231 cells assessed as downregulation of cyclin D1 level incubated for 48 hrs by Western blot analysis", "assay_type": "functional, cell-based", "in_short": "(§2)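 Western blot: cells harvested after treatment, lysates quantified by Bradford (BSA standard), 30 µg protein resolved by SDS-PAGE, transferred to PVDF, blocked in 5% nonfat milk, probed overnight with anti-PARP-1, anti-cleaved PARP-1 or anti-cyclin D1 (1:1,000) and β-actin loading control; ECL visualization.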"}, "MCF7 [4]": {"tested_on": "MCF7", "assay": "Potency index, ratio of SMBA1 IC50 to compound IC50 for antiproliferative activity against ER-positive human MCF7 cells assessed as reduction in cell growth incubated for 48 hrs by MTT assay", "assay_type": "functional"}, "MCF7 [5]": {"tested_on": "MCF7", "assay": "Induction of apoptosis in ER-positive human MCF7 cells assessed as appearance of concentrated dense granules at 5 to 10 uM incubated for 24 hrs by Hoechst 33342 staining based fluorescence microscopy", "assay_type": "functional, cell-based", "in_short": "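Cells on coverslips (2.5×10^5/well) treated with DMSO or 5 and 10 μM for 24 h, washed in binding buffer, stained 15 min with FITC-annexin V, ethidium homodimer III and Hoechst 33342, mounted and imaged by fluorescence microscopy (DAPI filter) from center and peripheral regions.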"}, "MCF-10A": {"tested_on": "MCF-10A", "assay": "Antiproliferative activity against human MCF10A cells assessed as reduction in cell growth incubated for 72 hrs by MTT assay", "assay_type": "functional, cell-based", "in_short": "as §1"}, "MDA-MB-231 [6]": {"tested_on": "MDA-MB-231", "assay": "Potency index, ratio of IC50 of (E/Z)-2-(2-((2-nitro-9H-fluoren 9-ylidene)methyl)phenoxy)ethan-1-amine to IC50 of compound for antiproliferative activity against triple negative human MDA-MB-231 cells assessed as reduction in cell growth incubated for 48 hrs by MTT assay", "assay_type": "functional"}, "MCF7 [7]": {"tested_on": "MCF7", "assay": "Induction of apoptosis in ER-positive human MCF7 cells assessed as upregulation of PARP1 cleavage incubated for 48 hrs by Western blot analysis", "assay_type": "functional, cell-based", "in_short": "as §2"}, "MCF7 [8]": {"tested_on": "MCF7", "assay": "Antiproliferative activity against ER-positive human MCF7 cells assessed as reduction in cell growth at 1 uM incubated for 48 hrs by MTT assay relative to control", "assay_type": "functional", "details": "MCF7, 48 h", "in_short": "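MTT viability: MCF-7 and MDA-MB-231 seeded 1×10^4 cells/well, exposed to DMSO or 0.01-100 μM for 48 h; MTT (5 mg/mL in PBS) added 4 h, formazan dissolved in DMSO, OD 550 nm; quadruplicate wells; IC50 fitted for compounds giving >50% inhibition at 10 µM; at least three independent experiments.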"}},
  "note": "pIC50: −log10 of the molar value. The source made the active and inactive calls. The calls are words filed in the database; no cut-off is given here.",
  "data": [
    {"smiles": "NCCOc1ncccc1C=C1c2ccccc2-c2ccc([N+](=O)[O-])cc21", "values": [
      {"measurement": "inhibition at 1 µM", "setting": "MDA-MB-468", "result": "> 50", "unit": "%"},
      {"measurement": "Activity", "setting": "MDA-MB-231 [1]", "result": "Dose-dependent effect"},
      {"measurement": "Activity", "setting": "MCF7 [2]", "result": "Active"},
      {"measurement": "Activity", "setting": "MDA-MB-231 [3]", "result": "Dose-dependent effect"},
      {"measurement": "Ratio IC50", "setting": "MCF7 [4]", "result": "80 - 130"},
      {"measurement": "Activity", "setting": "MCF7 [5]", "result": "Active"},
      {"measurement": "pIC50", "setting": "MCF-10A", "result": 6.96},
      {"measurement": "Ratio IC50", "setting": "MDA-MB-231 [6]", "result": "40 - 60"},
      {"measurement": "Activity", "setting": "MCF7 [7]", "result": "Dose-dependent effect"},
      {"measurement": "inhibition at 1 µM", "setting": "MCF7 [8]", "result": "> 50", "unit": "%"}
    ]}
  ]
}
